According to ChEMBL document CHEMBL1154478, “Novel imidazo[1,2-a]naphthyridinic systems (part 1): synthesis, antiproliferative and DNA-intercalating activities” (2008):
Calls of active or inactive are those of the source. No cut-off for these calls is given here.

Tests used:
MCF7 [1] = test: Antiproliferative activity against human MCF7 cells after 48 hrs by SRB assay; type: functional; details: MCF7, 48 h
How it was run: (§1)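 Cells were grown in high-glucose DMEM with 5% defined bovine calf serum and pre-incubated 24 h at 37 °C in 5% CO2. Drugs were freshly dissolved in DMSO, diluted in medium and added in serial dilutions, with DMSO kept below 0.5%, and incubated 48 h. Cells were fixed with cold TCA (10% final, 60 min at 4 °C), stained 15 min with 0.1% SRB in 1% acetic acid, and the dye solubilized in Tris base. Absorbance was read at 585 nm and growth inhibition % calculated against a control plate fixed on the treatment day.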

HT-1080 = test: Antiproliferative activity against human HT1080 cells after 48 hrs by SRB assay; type: functional; details: HT-1080, 48 h; how it was run: as §1
M21 = test: Antiproliferative activity against human M21 cells after 48 hrs by SRB assay; type: functional; details: M21, 48 h; how it was run: as §1
[2] = Binding affinity to pGEM-9Zf(-) DNA assessed as effect on DNA migration at 40 uM by gel electrophoresis
How it was run: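 Human topo1 was then added and the mix held 2 h at 37 °C in the dark. The reaction was stopped with SDS and proteinase K (1 h, 45 °C). Products were run on 1% agarose with 0.1% SDS in TBE (16 h, 1.25 V/cm), stained with ethidium bromide, and re-run 2 h at 2 V/cm. Ethidium bromide served as the intercalation reference and camptothecin as the poison control.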

MCF7 [3] = test: Cell cycle arrest in human MCF7 cells assessed as accumulation at G2/M phase at 6.6 uM after 24 hrs by flow cytometry; type: functional, cell-based
How it was run: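 Exponentially growing MCF-7 cells were exposed to compound or DMSO control for 4, 24 or 48 h and analysed by flow cytometry with 488 nm argon laser excitation. Cell-cycle distribution was expressed as the treated/control ratio.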

HT-29 = test: Antiproliferative activity against human HT-29 cells after 48 hrs by SRB assay; type: functional; details: HT-29, 48 h; how it was run: as §1

Row | SMILES | GI50 (MCF7 [1]) [µM] | GI50 (HT-1080) [µM] | Activity [2] | GI50 (HT-29) [µM] | GI50 (M21) [µM] | Activity (MCF7 [3])
1 | c1cn2ccc3cc4c(nc3c2n1)CCCC4 | > 100 | > 100 | – | > 100 | > 100 | –
2 | Cc1cc2c(ccc3nccn32)nc1C | > 100 | > 100 | – | > 100 | > 100 | –
3 | Cc1cc2ccn3ccnc3c2nc1C | > 100 | > 100 | – | > 100 | > 100 | –
4 | CCc1ccc2ccn3ccnc3c2n1 | > 100 | > 100 | – | > 100 | > 100 | –
5 | c1cn2c(ccc3nc4c(cc32)CCCC4)n1 | > 100 | > 100 | – | > 100 | > 100 | –
6 | O=C1CCCc2nc3c(ccn4ccnc34)cc21 | > 100 | > 100 | – | > 100 | > 100 | –
7 | c1ccc(-c2ccc3ccn4ccnc4c3n2)cc1 | 60.5 | 57.7 | – | 48.4 | 56.5 | –
8 | Cc1ccc2ccn3ccnc3c2n1 | > 100 | > 100 | – | > 100 | > 100 | –
9 | CCc1ccc2c(ccc3nccn32)n1 | > 100 | > 100 | – | > 100 | > 100 | –
10 | O=C1CCCc2nc3ccc4nccn4c3cc21 | > 100 | > 100 | – | > 100 | > 100 | –
11 | CCOC(=O)C1CCc2nc3ccc4nccn4c3cc2C1 (stereo not drawn) | > 100 | > 100 | – | > 100 | > 100 | –
12 | Cc1ccc2c(ccc3nccn32)n1 | > 100 | > 100 | – | > 100 | > 100 | –

The next compounds have a lower GI50 (MCF7 [1]) than those just listed; values first:

Row | GI50 (MCF7 [1]) [µM] | GI50 (HT-1080) [µM] | Activity [2] | GI50 (HT-29) [µM] | SMILES | GI50 (M21) [µM] | Activity (MCF7 [3])
13 | 6.6 | 13.4 | Active | 7.2 | c1ccc2c(c1)CCc1cc3ccn4ccnc4c3nc1-2 | 8.1 | Active
14 | 5.6 | 1.6 | – | 16.8 | COc1cc(NS(C)(=O)=O)ccc1Nc1c2ccccc2nc2ccccc12 [AMSACRINE] | 49.6 | –
15 | 51.8 | 43.3 | – | 55.8 | c1ccc(-c2ccc3c(ccc4nccn43)n2)cc1 | 70.1 | –
16 | 46.5 | 41.4 | – | 49.2 | c1ccc2c(c1)CCc1nc3c(ccn4ccnc34)cc1-2 | 64.8 | –
17 | 20.9 | 32.7 | – | 27.8 | c1ccc2c(c1)CCc1cc3c(ccc4nccn43)nc1-2 | 52 | –
18 | 57.7 | 64.9 | – | 79.6 | CCOC(=O)C1CCc2nc3c(ccn4ccnc34)cc2C1 (stereo not drawn) | 80.3 | –
19 | 21.5 | 20.7 | – | 18.3 | c1ccc2cc3nc4c(ccn5ccnc45)cc3cc2c1 | 25.2 | –
